Data set [1] deals with Human alphaherpesvirus 1. As to the kind of experiment: Inhibitory activity against HSV-1 in vero cells. It counts as functional, herpes simplex virus. Conditions: Human alphaherpesvirus 1, Vero; read-out: ED50 (the source's name). In short, it runs like this:
(§1)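 Plaque-elimination assay. Cells were infected with 50–100 PFU of HSV-1 (KOS) or HSV-2 (186 or plaque-purified 186 stocks, 333, G) and adsorbed for 1 h, then overlaid with 0.5% FCS medium ± compound, in duplicate. After 2 days, wells were crystal-violet stained and plaques counted by eye; ED50 was taken from a sigmoidal nonlinear fit.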

Data set [2] can be described thus: Therapeutic index (vero CC50/ED50) against HSV-1. Conditions: herpes simplex virus, Vero cells; read-out: TI. A digest of the protocol: (§2)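 Selectivity (TI) was calculated as Vero CC50 (SRB assay, 2 days continuous treatment) divided by plaque-reduction ED50 against the given HSV strain in Vero cells, using 50–100 PFU inoculum and a 2-day incubation.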
Data set [3] relates to Human alphaherpesvirus 2. Nature of the data set: Inhibitory activity against HSV-2 in vero cells. It is filed as functional, herpes simplex virus. Conditions: Human alphaherpesvirus 2, Vero; read-out: ED50 (the source's name). In short, it runs like this:
as §1

Data set [4] is described as follows: Therapeutic index (vero CC50/ED50) against HSV-2. Conditions: herpes simplex virus, Vero cells; read-out: TI. A digest of the protocol:
as §2

Another data set relates to Vero. Nature of the data set: In vitro cytotoxic concentration in vero cells. It counts as functional. Conditions: Chlorocebus sabaeus. In short, it runs like this:
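Vero cell replication was measured by sulforhodamine B dye binding after 2 days of continuous compound exposure. CC50 is the concentration giving 50% inhibition relative to untreated control, calculated by nonlinear regression with a sigmoidal fit to dose-response data.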

Data set [5] can be described thus: Therapeutic index (vero CC50/ED50) against HSV-2; NA= not active. Conditions: herpes simplex virus. In short, it runs like this:
as §2

The subject of data set [6] is Human alphaherpesvirus 1. Nature of the data set: Inhibitory activity against HSV-1 in vero cells; NA= not active. It counts as functional, organism-based. Conditions: herpes simplex virus. In short, it runs like this: as §1
Data set [7] concerns Human alphaherpesvirus 2. As to the kind of experiment: Inhibitory activity against HSV-2 in vero cells; NA= not active. It is filed as functional, organism-based. Conditions: herpes simplex virus. A digest of the protocol: as §1
Data set [8] relates to herpes simplex virus. As to the kind of experiment: Anti-HSV activity against HSV-2 (186, c2) strain. It counts as functional. In short, it runs like this:
as §1

Data set [9] in a line: Therapeutic index against HSV-2 (186, c2). Conditions: herpes simplex virus; read-out: TI. A digest of the protocol: as §2
Data set [10] has as its system herpes simplex virus. As to the kind of experiment: Anti-HSV activity against HSV-2 (186, c4) strain. It is filed as functional. A digest of the protocol:
as §1

Data set [11] is described as follows: Therapeutic index against HSV-2 (186, c4). Conditions: herpes simplex virus; read-out: TI. In short, it runs like this:
as §2

The test system of data set [12] is herpes simplex virus. As to the kind of experiment: Anti-HSV activity against HSV-2 (333) strain. It counts as functional. A digest of the protocol: as §1
Data set [13] can be described thus: Therapeutic index against HSV-2 (333). Conditions: herpes simplex virus; read-out: TI. In short, it runs like this: as §2
Data set [14] has as its system herpes simplex virus. Nature of the data set: Anti-HSV activity against HSV-2 (G) strain. It counts as functional. In short, it runs like this:
as §1

Data set [15] in a line: Therapeutic index against HSV-2 (G). Conditions: herpes simplex virus; read-out: TI. A digest of the protocol:
as §2

Data set [16] has as its system herpes simplex virus. As to the kind of experiment: Anti-HSV activity against HSV-2 (186) strain. It counts as functional. In short, it runs like this:
as §1

For data set [17], the system named is herpes simplex virus. As to the kind of experiment: Anti-HSV activity against HSV-1 (KOS) strain. It is filed as functional. A digest of the protocol:
as §1

Data set [18] is described as follows: Therapeutic index against HSV-1 (KOS). Conditions: herpes simplex virus; read-out: TI. A digest of the protocol: as §2
The test system of data set [19] is Human alphaherpesvirus 2. As to the kind of experiment: Inhibitory activity against HSV-2 in vero cells; NA= not active, at 50 uM no toxicity. It counts as functional, organism-based. Conditions: herpes simplex virus. In short, it runs like this: as §1
Data set [20] concerns Human alphaherpesvirus 1. Nature of the data set: Inhibitory activity against HSV-1 in vero cells; NA= not active at 100 uM. It counts as functional, organism-based. Conditions: herpes simplex virus. In short, it runs like this:
as §1

Activity calls are given as the source filed them. The rule behind the calls is not given here. Bounds are passed on as bounds.

As usually defined, the CC50 is the concentration that lowers cell viability or growth by half. Read a high CC50 as lower toxicity to the cells.

In the case of `Oc1cc(O)c2c(O)c3cc(Cl)cc(Cl)c3nc2c1`, the values for the EC50 with Human alphaherpesvirus 1 [1] and in the data set with Human alphaherpesvirus 2 [3] were 12 µM and 20 µM, respectively. Also, the figures for the selectivity ratio in data set [2] and in data set [4] were above 5 and above 8.3, respectively. The same molecule registered a CC50 in the data set with Vero above 100 µM.

Turning to `O=c1c2cccc(Cl)c2[nH]c2cc(O)cc(O)c12`, the EC50 in the data set on Human alphaherpesvirus 1 [1] was 4 µM; with Human alphaherpesvirus 2 [3], above 30 µM. Moreover, the selectivity ratio in data set [2] was 13. In addition, in data set [5], the TI result is listed as “Not Active”. It took 60 µM to reach half-maximal cytotoxicity in the data set on Vero (CC50).

Turning to `Cn1c2cc(O)cc(O)c2c(=O)c2cccc(Cl)c21`, the EC50 with Human alphaherpesvirus 1 [1] was above 50 µM; in the data set with Human alphaherpesvirus 2 [3], above 30 µM. For the same molecule, in the data set on Vero, the CC50 is 50 µM.

In the case of `Cc1cc(O)c2c(=O)c3cccc(Cl)c3[nH]c2c1`, the ED50 result with Human alphaherpesvirus 1 [6] and in the data set on Human alphaherpesvirus 2 [7] was “inactive” in each case. In the data set with Vero, this molecule showed a CC50 of 13 µM.

For `Cc1cccc2c(O)c3c(O)cc(O)cc3nc12`, the results for the EC50 in the data set with Human alphaherpesvirus 1 [1] and in the data set with Human alphaherpesvirus 2 [3] were 8 µM and 15 µM, respectively. Besides, the selectivity ratio turned out to be 4 in [2] and 2.1 in data set [4]. The molecule also displayed a CC50 in the data set on Vero of 32 µM.

As to `O=c1c2ccc(Cl)cc2[nH]c2cc(O)cc(O)c12`, the EC50 in the data set with Human alphaherpesvirus 1 [1] came out at 10 µM. For the same molecule, the selectivity ratio in data set [2] worked out at 3. In addition, the TI result in [5] is given as “Not Active”. Further, the CC50 in the data set on Vero is 29 µM.

`Oc1cc(O)c2c(O)c3cc(O)ccc3nc2c1`: in the data set on Human alphaherpesvirus 1 [1], the EC50 is 15 µM. Besides, in data set [2], the selectivity ratio came out at 2.7. Also, the CC50 with Vero is 40 µM.

Turning to `COc1cccc2c(O)c3c(O)cc(O)cc3nc12`, the ED50 turned out to be 0.6 µM with herpes simplex virus [8]; 1.2 µM with herpes simplex virus [10]; 0.7 µM with herpes simplex virus [12]; 0.5 µM with herpes simplex virus [14]; 0.6 µM in the data set with herpes simplex virus [16]; 2.2 µM in the data set with herpes simplex virus [17]. The selectivity ratio in [9] amounted to 50; in data set [11] it was 25; in data set [13] it was 43; in data set [15] it was 60; in data set [18], 14; in [2] it was 13. Besides, the selectivity ratio in [4] amounted to 50. The EC50 in the data set on Human alphaherpesvirus 1 [1] turned out to be 2.2 µM; with Human alphaherpesvirus 2 [3] it was 0.6 µM. Besides, in the data set on Vero, half-maximal cytotoxicity (CC50) was put at 30 µM.

In the case of `Cc1cccc2nc3cc(O)cc(O)c3c(O)c12`, in the data set with Human alphaherpesvirus 1 [1], the EC50 came out at 44 µM. Also, the selectivity ratio in [2] stood at 1.4. The molecule also yielded a CC50 in the data set on Vero of 60 µM.

On to `COc1cc(O)c2c(O)c3cccnc3nc2c1`, for which, in the data set with Human alphaherpesvirus 2 [19], the ED50 entry is “inactive”. For the same molecule, the CC50 with Vero is 5.5 µM.

On to `O=c1c2c(O)cc(O)cc2[nH]c2cccc(Cl)c12`, for which the EC50 in the data set with Human alphaherpesvirus 1 [1] amounted to 10 µM. For the same molecule, the selectivity ratio in data set [2] stood at 7. This molecule also displayed a CC50 in the data set on Vero of 70 µM.

As to `COc1cc(O)c2c(O)c3cccc(OC)c3nc2c1`, the EC50 in the data set on Human alphaherpesvirus 2 [3] was above 50 µM. In addition, the CC50 with Vero was above 50 µM.

In the case of `O=c1c2ccccc2[nH]c2cc(O)cc(O)c12`, the EC50 in the data set on Human alphaherpesvirus 1 [1] was 45 µM. Further, the selectivity ratio in data set [2] amounted to 1.5. Half-maximal cytotoxicity in the data set on Vero (CC50) was put at 68 µM.

On to `O=C(O)CP(=O)(O)O` [FOSFONET], for which, in the data set on Human alphaherpesvirus 1 [1], the EC50 came to 240 µM. Further, in [2], the selectivity ratio was 29. In the data set on Vero, this molecule showed a CC50 of 3500 µM.

For the molecule `O=c1c2cc(Cl)ccc2[nH]c2cc(O)cc(O)c12`, the EC50 with Human alphaherpesvirus 1 [1] stood at 16 µM; with Human alphaherpesvirus 2 [3], 15 µM. Also, the selectivity ratio in data set [2] and in [4] was 3.5 throughout. For the same molecule, it took 52 µM to reach half-maximal cytotoxicity in the data set with Vero (CC50).

Regarding `COc1cc(O)c2c(=O)c3cccc(Cl)c3n(C)c2c1`, the EC50 with Human alphaherpesvirus 1 [1] was above 100 µM; in the data set on Human alphaherpesvirus 2 [3] it was above 50 µM. Also, the CC50 in the data set on Vero is above 100 µM.

For `COc1cc(O)c2c(=O)c3cccc(Cl)c3[nH]c2c1`, the EC50 in the data set on Human alphaherpesvirus 1 [1] was above 50 µM. Further, in the data set with Human alphaherpesvirus 2 [7], the ED50 entry was “inactive”. In addition, the CC50 in the data set on Vero was above 100 µM.

On to `Nc1nc2c(ncn2COCCO)c(=O)[nH]1` [ACYCLOVIR], for which the EC50 was 0.5 µM in the data set on Human alphaherpesvirus 1 [1] and 2.5 µM in the data set with Human alphaherpesvirus 2 [3]. The selectivity ratio in [2] was above 800; in [4] it was above 160. Besides, the CC50 with Vero was above 400 µM.

Take `COc1cc(O)c2c(O)c3cc(O)ccc3nc2c1`: the EC50 in the data set on Human alphaherpesvirus 2 [3] was below 10 µM. This molecule returned a CC50 in the data set on Vero of 25 µM.

Regarding `COc1cc(O)c2c(O)c3cc(OC)ccc3nc2c1`, the EC50 with Human alphaherpesvirus 2 [3] was above 10 µM. The same molecule came in with a CC50 in the data set with Vero above 50 µM.

For the molecule `O=c1c2cccc(Cl)c2[nH]c2cc3ccccc3c(O)c12`, in the data set with Human alphaherpesvirus 1 [20], the ED50 result was “inactive”. The CC50 in the data set with Vero was above 100 µM.

Source of the values: ChEMBL document CHEMBL1145894, “Anti-herpes simplex virus activity of substituted 1-hydroxyacridones” (J Med Chem, 2003).
